Measurements reported in ChEMBL document CHEMBL1156288, “Synthesis and evaluation of tricyclic derivatives containing a non-aromatic amide as inhibitors of poly(ADP-ribose)polymerase-1 (PARP-1)” (Bioorg Med Chem Lett, 2010).

Key:
[1] = biological target: T1, Poly [ADP-ribose] polymerase 1 (Homo sapiens, UniProt P09874); conditions: CHO-K1
[2] = biological target: T1, Poly [ADP-ribose] polymerase 1; experiment: Inhibition of PARP1
[3] = Solubility in water; format: physicochemical; conditions: buffer
[4] = Half life in human liver microsomes by LC/MS/MS analysis; format: ADME, Microsome
Summary of the method: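 Human liver microsomes incubated at 37 °C. Parent compound quantified by LC/MS/MS at 0, 15, 45 and 80 min, giving t1/2 in min. Mean of triplicate experiments; buspirone run alongside.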

[5] = Drug level in rat brain at 10 mg/kg, iv after 0.75 hrs by LC/MS/MS analysis; format: ADME, organism-based; set-up: dose 10 mg/kg, route intravenous; conditions: read-out: Drug uptake
Summary of the method: (§1)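 Single intravenous dose of 10 mg/kg in rats, n = 3. Brain (ng/g) and plasma (ng/ml) concentrations measured by LC/MS/MS at 0.17, 0.75 and 4.00 h. Ratio is brain over plasma concentration.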

[6] = AUC (0 to infinity) in rat at 10 mg/kg, iv by LC/MS/MS analysis; format: ADME, organism-based; set-up: time infinity, dose 10 mg/kg, route intravenous; conditions: plasma
Summary of the method: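 Rats (n = 3) received a single 10 mg/kg intravenous dose. Drug levels were measured by LC/MS/MS, and AUC from zero to infinity was derived alongside clearance and half-life as part of the pharmacokinetic profile.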

[7] = Ratio of drug level in brain to plasma in rat at 10 mg/kg, iv after 4 hrs by LC/MS/MS analysis; format: ADME, organism-based; set-up: dose 10 mg/kg, route intravenous
Summary of the method: as §1

[8] = Drug level in rat plasma at 10 mg/kg, iv after 0.17 hrs by LC/MS/MS analysis; format: ADME, organism-based; set-up: dose 10 mg/kg, route intravenous
Summary of the method: as §1

[9] = Drug level in rat plasma at 10 mg/kg, iv after 0.75 hrs by LC/MS/MS analysis; format: ADME, organism-based; set-up: dose 10 mg/kg, route intravenous
Summary of the method: as §1

[10] = Drug level in rat brain at 10 mg/kg, iv after 4 hrs by LC/MS/MS analysis; format: ADME, organism-based; set-up: dose 10 mg/kg, route intravenous; conditions: read-out: Drug uptake
Summary of the method: as §1

[11] = Ratio of drug level in brain to plasma in rat at 10 mg/kg, iv after 0.75 hrs by LC/MS/MS analysis; format: ADME, organism-based; set-up: dose 10 mg/kg, route intravenous
Summary of the method: as §1

[12] = Drug level in rat brain at 10 mg/kg, iv after 0.17 hrs by LC/MS/MS analysis; format: ADME, organism-based; set-up: dose 10 mg/kg, route intravenous; conditions: read-out: Drug uptake
Summary of the method: as §1

[13] = Ratio of drug level in brain to plasma in rat at 10 mg/kg, iv after 0.17 hrs by LC/MS/MS analysis; format: ADME, organism-based; set-up: dose 10 mg/kg, route intravenous
Summary of the method: as §1

[14] = Clearance in rat at 10 mg/kg, iv by LC/MS/MS analysis; format: ADME, organism-based; set-up: dose 10 mg/kg, route intravenous; conditions: in vivo
Summary of the method: (§2)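 Rats (n = 3) given 10 mg/kg by intravenous administration; plasma levels measured by LC/MS/MS; AUC0-inf, CL and t1/2 reported.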

[15] = Drug level in rat plasma at 10 mg/kg, iv after 4 hrs by LC/MS/MS analysis; format: ADME, organism-based; set-up: dose 10 mg/kg, route intravenous
Summary of the method: as §1

[16] = Half life in rat at 10 mg/kg, iv by LC/MS/MS analysis; format: ADME, organism-based; set-up: dose 10 mg/kg, route intravenous; conditions: in vivo
Summary of the method: as §2

T1 sequence (P09874 whole entry): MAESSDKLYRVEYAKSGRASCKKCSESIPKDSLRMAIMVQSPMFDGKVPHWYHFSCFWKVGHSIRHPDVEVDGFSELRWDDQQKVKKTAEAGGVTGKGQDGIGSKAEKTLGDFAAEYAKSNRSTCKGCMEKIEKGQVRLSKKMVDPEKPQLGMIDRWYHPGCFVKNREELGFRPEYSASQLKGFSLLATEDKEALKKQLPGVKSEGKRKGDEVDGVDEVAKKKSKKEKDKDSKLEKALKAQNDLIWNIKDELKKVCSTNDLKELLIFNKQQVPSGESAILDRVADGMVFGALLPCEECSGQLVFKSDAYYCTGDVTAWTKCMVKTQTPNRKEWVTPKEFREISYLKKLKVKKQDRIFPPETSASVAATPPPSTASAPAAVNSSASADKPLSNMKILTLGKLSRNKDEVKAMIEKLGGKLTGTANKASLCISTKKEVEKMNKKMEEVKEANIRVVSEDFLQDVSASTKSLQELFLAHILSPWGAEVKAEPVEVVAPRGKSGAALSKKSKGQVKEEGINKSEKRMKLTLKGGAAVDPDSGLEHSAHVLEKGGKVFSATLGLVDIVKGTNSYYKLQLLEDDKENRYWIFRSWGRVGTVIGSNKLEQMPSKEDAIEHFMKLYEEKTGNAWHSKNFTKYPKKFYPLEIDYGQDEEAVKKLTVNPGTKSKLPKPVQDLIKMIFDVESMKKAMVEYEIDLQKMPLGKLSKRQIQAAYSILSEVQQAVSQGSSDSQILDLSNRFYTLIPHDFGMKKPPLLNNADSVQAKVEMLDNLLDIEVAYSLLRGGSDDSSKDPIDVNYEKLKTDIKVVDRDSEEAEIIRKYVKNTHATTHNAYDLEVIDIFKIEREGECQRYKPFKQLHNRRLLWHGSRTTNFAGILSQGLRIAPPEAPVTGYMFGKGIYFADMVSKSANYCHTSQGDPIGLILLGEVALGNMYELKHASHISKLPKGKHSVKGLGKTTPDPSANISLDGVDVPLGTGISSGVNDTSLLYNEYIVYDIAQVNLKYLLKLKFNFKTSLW

| ED50 [1] [nM] | IC50 [2] [nM] | solubility [3] | Compound | other results |
| --- | --- | --- | --- | --- |
| 9440 | > 10000 | Soluble | CN(C)c1ccc(CCN2CCC(Oc3ccc4[nH]c(=O)c5c(c4c3)CCSC5)CC2)cc1 | – |
| 220 | 42 | Soluble | CCCN1CCC(Oc2ccc3[nH]c(=O)c4c(c3c2)CCSC4)CC1 | concentration at 0.75 h [5]: 391 ng/g; AUC(0-inf) [6]: 2910 ng·h/mL; Kp at 4 h [7]: 0.72; concentration at 0.17 h [8]: 2480 ng/mL; concentration at 0.75 h [9]: 610 ng/mL; concentration at 4 h [10]: 13 ng/g; half-life [4]: 52.6 min; Kp at 0.75 h [11]: 0.64; concentration at 0.17 h [12]: 1700 ng/g; Kp at 0.17 h [13]: 0.69; clearance [14]: 56.7 mL/min/kg; concentration at 4 h [15]: 18 ng/mL; half-life [16]: 207 min |
| 740 | 71 | Soluble | CC(C)CCN1CCC(Oc2ccc3[nH]c(=O)c4c(c3c2)CCSC4)CC1 | – |
| 800 | 53 | Soluble | O=c1[nH]c2ccc(OC3CCN(Cc4ccccc4)CC3)cc2c2c1CSCC2 | – |
| 730 | 80 | Soluble | CN1CCC(Oc2ccc3[nH]c(=O)c4c(c3c2)CCSC4)C1 (stereo not drawn) | – |
| 1260 | 40 | Soluble | COCCN1CCC(Oc2ccc3[nH]c(=O)c4c(c3c2)CCSC4)CC1 | – |
| 580 | 45 | Soluble | CCCCCN1CCC(Oc2ccc3[nH]c(=O)c4c(c3c2)CCSC4)CC1 | – |
| 360 | 38 | Soluble | O=c1[nH]c2ccc(OC3CCN(CCc4ccccc4)CC3)cc2c2c1CSCC2 | – |
| 580 | 39 | Soluble | CN1CCCC(Oc2ccc3[nH]c(=O)c4c(c3c2)CCSC4)C1 (stereo not drawn) | – |

The next lines start with the compound.

| Compound | ED50 [1] [nM] | IC50 [2] [nM] | solubility [3] | other results |
| --- | --- | --- | --- | --- |
| O=S(=O)(NCCCN1CCOCC1)c1ccc2c(c1)Cc1c-2nc(O)c2ccccc12 | 1000 | – | – | – |
| CCCN1CCCC(Oc2ccc3[nH]c(=O)c4c(c3c2)CCSC4)C1 (stereo not drawn) | 740 | 56 | Soluble | – |
| O=C1CC2(CCCC2)CC(=O)N1CCCCN1CCN(c2ncccn2)CC1 [BUSPIRONE] | – | – | – | half-life [4]: 3.8 min |
| O=c1[nH]c2ccc(OC3CCN(c4ccccc4)CC3)cc2c2c1CSCC2 | 1860 | 695 | – | – |
| CCN1CCC(Oc2ccc3[nH]c(=O)c4c(c3c2)CCSC4)C1 (stereo not drawn) | 350 | 13 | Soluble | – |
| O=c1[nH]c2ccc(O)cc2c2c1CSCC2 | – | 99 | – | – |
| CCN1CCCC(Oc2ccc3[nH]c(=O)c4c(c3c2)CCSC4)C1 (stereo not drawn) | 280 | 25 | Soluble | – |
| O=c1[nH]c2ccc(OC3CCCNC3)cc2c2c1CSCC2 (stereo not drawn) | 890 | 28 | Soluble | – |
| O=c1[nH]c2ccc(OC3CCN(CCO)CC3)cc2c2c1CSCC2 | 1600 | 29 | Soluble | – |
| O=c1[nH]c2ccc(OC3CCN(CCN4CCCCC4)CC3)cc2c2c1CSCC2 | > 30000 | 173 | Soluble | – |
